Results on one compound are retold here after ChEMBL document CHEMBL3227917, “Structure-activity relationships of dimeric Catharanthus alkaloids. 2. Experimental antitumor activities of N-substituted deacetylvinblastine amide (vindesine) sulfates” (J Med Chem, 1979).

The test system of series [1] is Mus musculus. The series can be described thus: Toxicity in C57BL/6 mouse allografted with mouse B16 cells assessed as animal death at 0.60 mg/kg, ip administered on days 1,5 and 9. The format is organism-based. Set-up: dose 0.6 mg/kg, route intraperitoneal. Conditions: in vivo, 0.6 mg/kg. An outline of the steps:
(§1)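 B16 melanoma cells (10⁶ inoculum) implanted ip in C57BL/6 mice; groups of 10. Sulfate salts unless noted, given ip on days 1, 5 and 9. Single test. Survival prolongation is expressed as percent versus controls, with survivors counted on day 60. Toxic means deaths of ≥5 of 10 animals before the first control death.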

For series [2], the system named is Mus musculus. Put plainly: Toxicity in C3H mouse allografted with mouse Gardner lymphosarcoma assessed as lethality at 0.40 mg/kg, ip administered daily for 8 to 10 days. Set-up: dose 0.4 mg/kg, route intraperitoneal. Type of series: organism-based. Conditions: in vivo, 0.4 mg/kg. An outline of the steps:
(§2)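 Tumor-bearing mice given sulfate salts ip daily for 8–10 days; values are the average of one or more tests. Toxic means lethal to ≥5 of 10 animals per group.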

In series [3] the test system is Mus musculus. Put plainly: Toxicity in C57BL/6 mouse allografted with mouse B16 cells assessed as animal death at 0.90 mg/kg, ip administered on days 1,5 and 9. The format is organism-based. The note with it: in vivo, 0.9 mg/kg. Set-up: dose 0.9 mg/kg, route intraperitoneal. The method in brief: as §1
The subject of a further series is B16. The series can be described thus: Antitumor activity against mouse B16 cells allografted in C57BL/6 mouse assessed as prolongation of host survival at 0.30 mg/kg, ip administered on days 1,5 and 9. Conditions: route intraperitoneal. Type of series: functional. An outline of the steps: as §1
A short description of series [4]: Antitumor activity against mouse Gardner lymphosarcoma allografted in C3H mouse assessed as tumor growth inhibition at 0.20 mg/kg, ip administered daily for 8 to 10 days. Type of series: functional. The note with it: route intraperitoneal, read-out: TGI. The method in brief: (§3)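 Gardner lymphosarcoma in C3H mice; sulfate salts unless noted, given ip daily for 8–10 days, treatment starting 8 days after tumor implantation. Tumor growth inhibition scored as –, 0–25%; +, 26–50%; ++, 51–75%; +++, 76–100%; T, lethal to ≥5 of 10 animals per group. Average of one or more tests.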

The subject of series [5] is Mus musculus. Put plainly: Toxicity in C3H mouse allografted with mouse Gardner lymphosarcoma assessed as lethality at 0.30 mg/kg, ip administered daily for 8 to 10 days. Type of series: organism-based. Set-up: dose 0.3 mg/kg, route intraperitoneal. The note with it: in vivo, 0.3 mg/kg. An outline of the steps: as §2
A short description of series [6]: Antitumor activity against mouse Gardner lymphosarcoma allografted in C3H mouse assessed as tumor growth inhibition at 0.10 mg/kg, ip administered daily for 8 to 10 days. Type of series: functional. The note with it: route intraperitoneal, read-out: TGI. An outline of the steps: as §3

In the case of `CC[C@]1(O)C[C@H]2CN(CCc3c([nH]c4ccccc34)[C@@](C(=O)OC)(c3cc4c(cc3OC)N(C)[C@H]3[C@@](O)(C(=O)NC5CCSC5=O)[C@H](O)[C@]5(CC)C=CCN6CC[C@]43[C@@H]65)C2)C1.O=S(=O)(O)O` (some centres not stated), the Activity entry with Mus musculus [1], in the series with Mus musculus [2], in the series with Mus musculus [3] and with Mus musculus [5] was “Toxic” each time. In addition, in the series on B16, the survival at 0.3 mg/kg worked out at 94%. Moreover, the inhibition in vivo at 0.2 mg/kg in series [4] is 0%. For the same compound, in series [6], the inhibition in vivo at 0.1 mg/kg was 0%.
